Compound activity deposited in PubChem BioAssay by The Scripps Research Institute Molecular Screening Center.
pPAFAH inh: pPAFAH (human) enzyme inhibition; Q13093; recombinant pPAFAH, FP-rhodamine probe fluorescence polarization; inhibition, % at 3.39 µM; actives 1.5% (n = 330,000); AID 463082;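 active = inhibition above the mean inhibition across the screen plus 3 SD, cut at about 25% in these data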;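 also: inhibitors block binding of the rhodamine activity-based probe so polarization drops; 0% = enzyme with DMSO and 100% = wells lacking pPAFAH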
ARFGAP1 inhibitor: rat ARFGAP1 inhibition; Arfgap1-stimulated ARF1 GTP hydrolysis, GDP FP detection; actives 0.26% (n = 360,000); inhibition, % at 16.5 µM; Q62848;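 active = inhibition above a per-plate limit, mean inhibition of low control wells plus 3 SD, cut at about 25% in these data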;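 also: 0% = DMSO wells with enzyme and 100% = wells lacking Arfgap1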
Target sequence (Q62848 1-136 limits assumed): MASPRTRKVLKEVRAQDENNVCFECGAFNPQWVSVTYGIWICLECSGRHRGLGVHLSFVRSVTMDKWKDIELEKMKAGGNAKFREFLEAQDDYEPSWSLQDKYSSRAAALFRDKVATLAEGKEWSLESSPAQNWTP
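system = rat Arfgap1 catalytic domain, aa 1-136 | technique = FP, GDP Alexa 633 tracer displaced from anti-GDP antibody, 620/688 nm | compound = one concentration, 16.5 µM, DMSO 1.26% | medium = HEPES-based buffer, pH 7.5 | timing = compound-enzyme preincubation 20 min, reaction 120 min, detection 60 min, 25 °C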
ASAP1 GAP inh: blocks human ASAP1-stimulated Arf1 GTP hydrolysis | actives 0.19% (n = 360,000) | inhibition, % at 16.5 µM | GDP FP detection | Q9ULH1; in the data active = inhibition above about 25%;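 also: 0% = vehicle with enzyme and substrate and 100% = no enzyme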
PAFAH1B2 inh: inhibitors of human PAFAH1B2; recombinant PAFAH1B2, FP-rhodamine activity probe, fluorescence polarization; P68402; actives 1.2% (n = 340,000); AID 492953; inhibition, % at 3.39 µM;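 active = inhibition above the mean of all tested compounds plus 3 SD, cut at about 24% in these data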;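 also: 0% = enzyme with DMSO and 100% = wells lacking PAFAH1B2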
Target sequence (P68402 whole entry, looked up): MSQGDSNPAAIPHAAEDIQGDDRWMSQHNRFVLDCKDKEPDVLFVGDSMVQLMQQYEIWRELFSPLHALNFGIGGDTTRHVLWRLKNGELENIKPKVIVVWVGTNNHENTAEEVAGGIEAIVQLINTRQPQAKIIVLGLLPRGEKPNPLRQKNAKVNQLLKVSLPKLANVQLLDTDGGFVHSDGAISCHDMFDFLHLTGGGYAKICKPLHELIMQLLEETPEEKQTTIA
PAFAH2 inh: PAFAH2 (human) inhibition | Q99487 | recombinant PAFAH2, FP-rhodamine activity probe, fluorescence polarization | inhibition, % at 3.39 µM | actives 0.99% (n = 340,000) | AID 492956;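 active = inhibition above the mean over all tested compounds plus 3 SD, cut at about 30% in these data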;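 also: inhibitors block probe labeling of enzyme so polarization drops; 0% = enzyme with DMSO and 100% = wells lacking PAFAH2 protein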
PAFAH1B3 inh: blocks human PAF acetylhydrolase 1B catalytic subunit 3; recombinant PAFAH1B3, FP-rhodamine probe, fluorescence polarization; inhibition, % at 3.39 µM; actives 0.28% (n = 340,000); AID 492972; Q15102;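 active = inhibition above the screen-wide average of all tested compounds plus 3 SD, cut at about 25% in these data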;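 also: 0% = enzyme with DMSO only and 100% = wells lacking PAFAH1B3 protein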
Target sequence (Q15102 whole entry, looked up): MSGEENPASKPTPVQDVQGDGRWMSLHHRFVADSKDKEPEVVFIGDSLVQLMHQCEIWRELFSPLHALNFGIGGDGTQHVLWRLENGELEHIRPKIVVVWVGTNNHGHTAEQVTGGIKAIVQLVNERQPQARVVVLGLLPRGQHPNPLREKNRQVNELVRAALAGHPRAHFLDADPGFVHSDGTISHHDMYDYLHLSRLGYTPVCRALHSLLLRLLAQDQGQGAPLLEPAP
Active calls of the source: *; . = no result given. Rows were chosen to be rich in hits. Some 2.7% of all compounds tested hit in one or more screens of this group.

SMILES	pPAFAH inh	ARFGAP1 inhibitor	ASAP1 GAP inh	PAFAH1B2 inh	PAFAH2 inh	PAFAH1B3 inh
CCOc1cc(/C=C2\N=C(SCC)SC2=O)cc([N+](=O)[O-])c1OC(C)=O	22.6	-1.4	7.5	24.4*	53.4*	12.4
Cc1ccc2[nH]c(-c3ccccc3)cc(=O)c2c1	-4.0	-2.1	0.7	4.4	7.6	12.3
CCOC(=O)c1c(-c2ccccc2)oc2ccc(OCC(=O)NNC(=O)CCC(=O)O)cc12	.	4.2	-15.8	2.8	-3.0	3.8
O=C(COC(=O)c1c[nH]c2ccccc12)NC1CCCCC1	28.3*	-5.0	-14.8	6.4	83.0*	9.1
O=C(COC(=O)C12CC3CC(CC(Cl)(C3)C1)C2)N1CCCCC1	-8.1	-7.5	10.3	29.1*	1.9	13.0
CCc1cc(C(=O)N=Nc2c(O)[nH]c3ccc([N+](=O)[O-])cc23)c2ccccc2n1	33.3*	-4.4	6.0	-2.3	0.7	8.3
CCN(Cc1ccccc1)c1ccc(N=Nc2nn(C)c(C)c2[N+](=O)[O-])cc1	25.0*	2.2	-5.3	61.6*	8.8	7.0
Cc1cc(N2CCN(CC(C)(C)O)C[C@H]2C)ccc1N1CCN(CC(C)(C)O)[C@H](C)C1	.	1.7	-4.1	.	.	.
Cc1cccc2c(N=NC(=O)c3ccc(NS(=O)(=O)c4cccs4)cc3)c(O)[nH]c12	27.8*	-12.6	9.7	39.0*	21.3	23.5
O=C(COC(=O)C12CC3CC(CC(C3)C1)C2)NCCc1ccccc1	9.6	4.2	2.0	13.4	21.1	-2.0
CCOC(=O)c1c(NC(=O)CSc2nnc(CNc3ccc(OC)cc3)n2C)sc(C)c1C	3.5	-4.7	-11.8	25.7*	8.4	7.8
CCN1CC2=C(OC(N)=C(C#N)C2c2cccs2)/C(=C/c2cccs2)C1 (stereo not drawn)	18.6	4.3	7.0	2.1	3.8	5.2
COc1cc(C(=O)OCC(=O)NC2CC2)cc(OC)c1OC	-2.1	-10.1	6.5	4.4	1.6	5.6
S=c1[nH]nc(-c2ccccc2Cl)n1Cc1ccccc1	7.7	-11.3	-7.8	27.1*	2.0	-2.2
CN(C)c1ccc(N=Nc2ccc(S(=O)(=O)O)cc2)c2ccccc12	29.6*	-11.9	-12.4	3.2	12.7	4.5
COc1ccc(CNC(=O)COC(=O)c2ccc(C(=O)c3ccccc3)cc2)cc1	31.2*	-9.5	-2.6	5.3	-0.8	12.8
CC(C)[C@@H](C)/C=C/[C@@H](C)[C@H]1CC[C@@H]2[C@]1(C)CCC1[C@]23C=C[C@]2(C[C@@H](O)CC[C@]12C)N(c1ncc(C(F)(F)F)cc1Cl)O3 (stereo partly drawn)	.	1.3	10.4	.	.	.
Cc1ccc(C=C2C(Cl)=C(Cl)C(Cl)=C2Cl)cc1	41.5*	.	.	.	.	.
Cc1ccc(S(=O)(=O)NC(CCCNC(=O)OCc2ccccc2)C(=O)O)cc1 (stereo not drawn)	.	8.0	5.1	.	.	.
Cc1cccc(C2=NN(c3ccc(Br)cc3)[C@@H](C(=O)N3CCOC3=O)[C@@H]2c2ccccc2)c1	28.8*	.	.	1.7	6.7	11.0
NC(c1csc(Nc2ccc(C(=O)c3ccccc3)cc2)n1)c1ccccc1Cl (stereo not drawn)	.	18.2	19.9	.	.	.
O=C(COC(=O)CCC1CCCC1)Nc1ccccc1OC(F)F	29.3*	-2.6	-6.1	3.2	4.8	1.6
FC(F)(F)c1nc2nc(Cl)c(Cl)nc2n1CCCN1CCOCC1	.	3.7	-3.0	.	.	.
Cc1cc(Br)c2nc(-c3ccc(F)cc3)c(Cc3cccc(Cl)c3)n2c1	.	12.4	1.5	.	.	.
CC1(C(=O)NS(=O)(=O)c2ccc(F)cc2F)CCN1C(=O)C1CCCCC1 (stereo not drawn)	.	9.0	0.3	.	.	.
SMILES	pPAFAH inh	ARFGAP1 inhibitor	ASAP1 GAP inh	PAFAH1B2 inh	PAFAH2 inh	PAFAH1B3 inh
Cc1ccc(-n2c(O)c(/C=N/Nc3ccc(S(=O)(=O)N4CCOCC4)cc3[N+](=O)[O-])c3ccccc3c2=O)c(C)c1	1.9	0.5	16.3	63.9*	33.9*	18.3
N#Cc1nc(COc2ccc(Br)cc2)oc1NCCCn1ccnc1	1.3	0.9	-3.4	24.9*	-0.1	-0.6
O=C(O)C1C2C=CC3(CN(C/C=C/c4ccccc4)C(=O)C13)O2 (stereo not drawn)	30.6*	8.8	-2.5	2.9	7.6	-2.4
CC(=O)Nc1sc(NC(=O)c2ccco2)nc1-c1cccs1	4.0	-13.4	-0.6	3.4	-8.1	2.8
CCC(CO)Oc1cc(NCc2ccc(C)cc2)c2ncn(C(C)C)c2c1 (stereo not drawn)	0.4	-2.9	13.7	12.6	4.4	6.1
CN1CCCCC(NC(=O)C23CC4CC(CC(C4)C2)C3)C1=O (stereo not drawn)	.	-11.5	5.2	.	.	.
COc1ccc2c(c1)CC/C(=C\Nc1ccc3c(c1)OCO3)C2=O	24.7*	6.5	0.3	3.8	8.0	5.0
CC(=O)C1=C(C)NC(SCC(=O)c2ccc(Cl)cc2Cl)=C(C#N)C1c1ccco1 (stereo not drawn)	28.3*	-1.4	13.4	1.1	4.0	2.7
Cc1ccc(C2C(C#N)=C(N)SC(N)=C2C#N)o1	29.3*	.	.	.	.	.
Cc1ccc2nc(-c3ccco3)c(Cc3ccccc3C(F)(F)F)n2c1	.	8.2	10.4	.	.	.
O=C(NCCO)c1cc2cc(Cl)cc(Cl)c2oc1=O	3.3	-2.1	6.2	0.1	-0.7	-1.5
Nn1c(SCC(=O)N2CCN(S(=O)(=O)c3ccc(Cl)cc3)CC2)nnc1-c1cccs1	30.6*	3.9	-6.9	23.4	4.0	-1.1
CCCc1cc(=O)n2[nH]c(C)nc2n1	-6.2	-1.2	-6.2	-2.1	0.7	5.0
CC(=O)NN1C(=O)/C(=C/c2ccc(C(C)C)cc2)SC1=S	12.5	4.1	-7.4	41.8*	-2.6	6.7
O=C(O)c1ccc(S(=O)(=O)/N=C2\C=C(Nc3ccccc3F)C(=O)c3ccccc32)cc1	19.0	-8.7	-1.6	57.5*	72.4*	61.0*
COc1ccccc1CNC(=O)/C=C/c1ccc(S(=O)(=O)NCc2ccco2)cc1	25.3*	2.8	0.7	-0.6	10.3	11.1
COc1ccc(/C=N/N=C2/NC(=O)C(CC(=O)O)S2)cc1OCc1ccc(Cl)cc1 (stereo not drawn)	9.6	-9.0	-6.5	3.3	2.6	2.8
CCN(CC)CCCNC(=O)c1ccc2c3n(nc2c1)-c1ccc(Cl)cc1CO3	5.5	7.1	-6.8	3.2	-4.6	3.2
CC(=O)N1CCOc2ccc(S(=O)(=O)NCCc3ccc(C)cc3)cc21	10.5	-4.8	-6.2	32.3*	-1.9	4.1
